TAAR1 agonist – agonists of human TAAR1; Q96RJ0; CHO RD-HGA16 TAAR1, Fluo-8 calcium fluorescence; vehicle wells 0%, saturating PEA agonist 100%; activation, % at 3 µM; 360,000 tested, 0.99% active; AID 624467;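 active = activation above the mean activation of all test compounds in the run plus 3 SD, cut at about 38% in these data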
Target sequence (Q96RJ0 whole entry, looked up): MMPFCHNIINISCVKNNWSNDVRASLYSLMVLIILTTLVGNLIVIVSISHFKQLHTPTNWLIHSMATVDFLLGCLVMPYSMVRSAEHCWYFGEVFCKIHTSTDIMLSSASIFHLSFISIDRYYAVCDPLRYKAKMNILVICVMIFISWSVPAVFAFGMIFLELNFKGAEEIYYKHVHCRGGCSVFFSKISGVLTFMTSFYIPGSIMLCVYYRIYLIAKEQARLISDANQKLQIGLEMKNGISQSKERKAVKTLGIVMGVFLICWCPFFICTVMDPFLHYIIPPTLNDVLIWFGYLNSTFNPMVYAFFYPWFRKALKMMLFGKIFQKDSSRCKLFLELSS
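Assay system – CHO-derived RD-HGA16 cells with stable Gα16 and human TAAR1 · Compound dosing – one-point dosing at 3 µM (nominal) · Incubation – 17-24 h seeding, 75 min 37 °C dye, 30 min RT · Measured by – kinetic Fluo-8 calcium fluorescence · Control set – DMSO vehicle as 0%, PEA at EC100 as 100% · Repeats – single well for each compound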
CRFR2-BP antag – CRF-BP/CRF-R2 complex antagonism | HEK293 CRF-R2/CRF-BP, CRF-induced calcium fluorescence | inhibition, % at 11.8 µM | 350,000 tested, 0.59% active | AID 588475;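 active = inhibition of the ligand-induced calcium signal above about 50% at the single tested concentration, limit read from the data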
CRFR2-BP ag – agonists of human CRF-binding protein/CRF-R2 receptor complex; 350,000 tested, 0.46% active; activation, % at 13.2 µM; AID 588473; HEK293 CRF-R2/CRF-BP, calcium dye fluorescence (FLIPR); percent of saturating CRF peptide response;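 active = activation of at least 50%, plus an integration ratio under a set limit after plate pattern correction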
ANO1 activ – activators or potentiators of mouse TMEM16A chloride channel | HEK293 TMEM16A/YFP-H148Q/I152L, iodide quench fluorescence; hits give low values | B-score at 10 µM | 340,000 tested, 0.3% active;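 active = fluorescence-ratio B-score plate-corrected deviation score at least 3 library SD below zero, with starting fluorescence score within 5 deviations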;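 note: channel opened by trigger with iodide after compound preincubation; score built on the fluorescence ratio of max minus min over baseline; more negative score means more quench and so TMEM16A activation or potentiation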
TMEM16A inh – mouse TMEM16A channel inhibition, primary screen; Q8BHY3; HEK293 TMEM16A/YFP iodide influx fluorescence, ionomycin; normalized B-score (activity score, 25-100; higher = stronger inhibition) at 10 µM; 310,000 tested, 1.2% active;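 active = ratio plate-corrected score three or more library SD toward inhibition, starting fluorescence score within five deviations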;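 note: score derived from kinetic fluorescence span divided by baseline fluorescence per well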
TAAR1 antag – human TAAR1 antagonism. AID 624466. Q96RJ0. CHO RD-HGA16 TAAR1, Fluo-8 calcium fluorescence, antagonist. inhibition, % at 3 µM. 360,000 tested, 1.5% active;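 active = inhibition above a per-plate cutoff, the mean inhibition of test compounds on that plate plus 3 SD, cut at about 49% in these data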
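Test system – hTAAR1-expressing CHO RD-HGA16 cells, Gα16-coupled · Also added – β-PEA at EC80 concentration, post-compound challenge · Compound – 3 µM, single point · Incubation – dye loading 75 min at 37 °C, then 30 min room temperature · Measured by – Fluo-8 intracellular calcium dye fluorescence, real-time kinetic reads · Benchmarks – vehicle and agonist controls · Replicates – singlicate, one well per test compound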
TAAR1 ag conf – human TAAR1 agonism, confirmed; shares compounds with TAAR1 agonist; AID 651783; activation, % at 3 µM; 2,400 tested, 82% active; CHO RD-HGA16 TAAR1, Fluo-8 calcium fluorescence; scaled: DMSO 0%, maximal phenethylamine 100%;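 active = activation above a cutoff set at the run's mean compound activation plus 3 SD, cut at about 39% in these data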
Ga16 ag counter – nonselective agonist in parental cells, TAAR1 agonist counter-screen; CHO-Ga16 parental, Fluo-8 calcium fluorescence; normalized to maximal ATP response, DMSO zero; shares compounds with TAAR1 agonist; 2,400 tested, 50% active; activation, % at 3 µM;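 active = activation above the run cutoff, the mean activation over all tested wells plus 3 SD, cut at about 12% in these data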
TAAR1 desens – human TAAR1 agonist that also desensitizes the receptor; inhibition, % at 3 µM; CHO RD-HGA16 hTAAR1, Fluo-8 calcium, beta-PEA response inhibition; AID 651951; 2,400 tested, 46% active; shares compounds with TAAR1 agonist;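 active = inhibition above the run cutoff, the mean inhibition of all test compounds plus 3 SD, cut at about 49% in these data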;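 note: beta-PEA stimulus applied at its EC80; loss of beta-PEA calcium signal after compound pretreatment read as receptor desensitization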
Ga16 antag count – nonselective Ga16 antagonist in TAAR1 agonist counter-screen | 2,400 tested, 39% active | inhibition, % at 3 µM | AID 651952 | CHO-Ga16 ATP-induced calcium, Fluo-8 fluorescence | shares compounds with TAAR1 agonist;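 active = inhibition above the plate's mean compound inhibition plus 3 SD, computed per plate, cut at about 22% in these data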
Numbers stand for hits; – = inactive; · = not tested or not shown. In the library only some 3.9% were active in any assay of this set; here they are far more common.

SMILES | TAAR1 agonist | CRFR2-BP antag | CRFR2-BP ag | ANO1 activ | TMEM16A inh | TAAR1 antag | TAAR1 ag conf | Ga16 ag counter | TAAR1 desens | Ga16 antag count
CN1CC(c2ccccc2)Oc2ccccc2C1=S (stereo unspecified) | – | – | – | – | – | – | · | · | · | ·
O=C(NC1CCCCC1)C(=S)NCCc1ccccc1 | 58.1 | – | – | – | – | – | 75.7 | – | 62.1 | –
CCC(C)(C)n1nnnc1C(c1ccc(O)cc1)N1CCc2ccccc2C1 (stereo unspecified) | 97.8 | – | – | – | – | 84.0 | 92.5 | – | 86.2 | –
COC(=O)Cn1c(C)c(/C=C/c2cc[n+](C)cc2)c2ccccc21 | – | – | – | – | – | – | · | · | · | ·
Oc1ccc2ccccc2c1CNc1ccccn1 | – | – | – | – | – | – | · | · | · | ·
CC(C)(C)c1ccc(OCCCNCc2ccccc2)cc1 | 73.6 | – | – | – | – | – | 69.2 | 33.4 | – | –
Cc1ccc([N+](=O)[O-])cc1NC(=S)NC(=O)C(C)(C)C | – | – | – | – | – | – | · | · | · | ·
Cc1ccc(NC(=O)C2CCN(c3ncnc4c3nc3n4CCCCC3)CC2)nc1 | – | – | – | – | – | – | · | · | · | ·
COc1ccc(CC(N)c2csc(Nc3nncc4ccccc34)n2)cc1 (stereo unspecified) | 61.4 | · | · | · | · | – | 82.3 | 34.0 | 52.4 | 31.8
CCOC(=O)C(NCCc1ccccc1F)(NC(=O)CC)C(F)(F)F (stereo unspecified) | · | – | – | – | – | · | · | – | · | –
COc1ccccc1-c1c(C)nn2c(N3CCOCC3)cc(C)nc12 | – | – | – | – | – | – | · | · | · | ·
CC(CCc1ccccc1)NC(=O)CNC(=O)c1cccs1 (stereo unspecified) | – | – | – | – | – | – | · | · | · | ·
NC(N)=N/N=C/c1ccc(OCc2ccccc2Cl)cc1 | 49.8 | – | – | – | – | – | 86.7 | 54.6 | 70.5 | 60.6
Nc1nonc1-n1nnc(C(=O)N/N=C/c2ccoc2)c1-c1ccccc1 | 85 | – | – | – | – | – | 53 | 46 | – | –
Cc1cccc(NC(=O)c2nc[nH]c2C(=O)N[C@@H](C)C(=O)OC(C)(C)C)c1 | – | – | – | – | – | – | · | · | · | ·
CCCc1cnc(Nc2nc(C(N)Cc3ccc(OC)cc3)cs2)nc1 (stereo unspecified) | 48.1 | · | · | · | · | – | 47.0 | 18.1 | – | –
CC(C)[C@H](NC(=O)C1CC1)C(=O)N1CCC[C@H]1C(=O)NCCc1ccccc1Cl | 62 | · | · | · | · | 69 | 92 | – | 90 | –
COC(=O)COc1ccc2oc(=O)cc(-c3cc4cccc(OC)c4o3)c2c1 | – | – | – | – | – | – | · | · | · | ·
COc1ccc(CCNC(=O)C(=O)NCC2CCCN2S(=O)(=O)c2cccs2)cc1 (stereo unspecified) | – | – | – | – | – | – | · | · | · | ·
Oc1ccc2ccccc2c1C=Nc1ccccc1Br | – | – | – | – | – | – | · | · | · | ·
CCN1C(=O)CC(C(=O)Nc2ccc(F)cc2)SC1=Nc1cccc(OC)c1 (stereo unspecified) | – | – | – | – | – | – | · | · | · | ·
CCN(CC)CCCn1c2c(c(SCC(=O)N3CCc4ccccc43)nc1=O)CCC2 | – | – | – | – | – | – | · | · | · | ·
COc1ccc(NC(=O)C2C3C=CC4(O3)C2C(=O)N(CCCN2CCCC(C)C2)C4C(=O)NC2CCCCC2)cc1 (stereo unspecified) | – | – | – | – | – | – | · | · | · | ·
O=c1c2ccc([N+](=O)[O-])cc2ncn1Cc1ccccc1C(F)(F)F | 51.1 | – | – | – | – | – | – | 21.5 | – | –
CCCCCC(=O)NNC(=O)c1c(O)c2ccccc2n(CC)c1=O | 48.2 | – | – | – | – | – | – | 24.1 | – | –
SMILES | TAAR1 agonist | CRFR2-BP antag | CRFR2-BP ag | ANO1 activ | TMEM16A inh | TAAR1 antag | TAAR1 ag conf | Ga16 ag counter | TAAR1 desens | Ga16 antag count
CN(C1CCCCC1)C(CNS(=O)(=O)c1ccccc1)c1ccccc1 (stereo unspecified) | – | – | – | – | – | – | · | · | · | ·
COc1cccc(-c2c(C(=O)N/N=C/c3ccco3)nnn2-c2nonc2N)c1 | 78 | – | – | – | – | – | 97 | 52 | – | –
CN(CC(=O)Nc1ccc(Cl)cc1)C(=O)c1sccc1-c1ccccc1 | – | – | – | – | · | – | · | · | · | ·
CCOC(=O)C(NCCc1ccccc1)(NC(=O)CC)C(F)(F)F (stereo unspecified) | 94.2 | – | – | – | – | 51.6 | 97.8 | – | 80.0 | –
Cc1ccccc1NC(=S)N(C)CCc1ccccn1 | 58.2 | – | – | – | – | – | 61.4 | – | – | –
Cc1onc(-c2ccccc2)c1C(=O)NC(=S)NNC(=O)c1ccccc1O | 164 | – | 202 | – | 100 | 57 | 141 | 103 | 100 | 63
CC(C)(c1ccccc1)c1ccc(OCCCNCCO)cc1 | 53.0 | – | – | – | – | – | 84.7 | 41.0 | – | –
COc1ccc2oc(C(=O)Nc3cccc(S(=O)(=O)N4CCOCC4)c3)c(C)c2c1 | – | – | – | – | · | – | · | · | · | ·
COc1ccc(CNCCC(c2ccccc2)c2ccc3c(c2)OCO3)cc1 (stereo unspecified) | 59.5 | – | – | – | – | – | 57.6 | 30.3 | 61.7 | 36.8
COc1ccc(NC(=O)N2CCc3ccccc3C2)cc1OC | 59 | – | – | – | – | – | 66 | – | – | –
COc1ccc2[nH]cc(CCNC(=O)/C=C/[C@H]3O[C@@H](n4cnc5c(NC(=O)c6ccccc6)ncnc54)[C@H](O)[C@@H]3O)c2c1 | – | · | · | · | · | – | · | · | · | ·
CC1Cc2ccccc2N1CC(=O)Nc1cc(S(=O)(=O)N2CCOCC2)ccc1Cl (stereo unspecified) | – | – | – | · | · | – | · | · | · | ·
C[C@@H]1CN([C@H](C)CO)C(=O)c2cc(NC(=O)Nc3ccc(F)cc3)ccc2O[C@@H](C)CCCCO[C@H]1CN(C)S(=O)(=O)c1cccs1 | – | – | – | · | · | – | · | · | · | ·
CN(C)Cc1c(O)ccc2ccccc12 | – | – | – | – | – | – | · | · | · | ·
O=C1NCCN(Cc2ccc(Cl)c(F)c2)C1CC(=O)N1CCc2ccccc2C1 (stereo unspecified) | 60 | – | – | – | – | – | 92 | – | – | –

Assay outcomes from PubChem BioAssay.
